The text below walks through data of ChEMBL document CHEMBL3758106, “Antitumor Activity of Americanin A Isolated from the Seeds of Phytolacca americana by Regulating the ATM/ATR Signaling Pathway and the Skp2-p27 Axis in Human Colon Cancer Cells” (J Nat Prod, 2015).

The term IC50 denotes the concentration that gives 50% inhibition.

A short description of assay [1]: Antiproliferative activity against human HCT116 cells after 24 to 72 hrs by SRB assay. Type of assay: functional, cell-based. The settings on record: HCT-116. In a few lines:
(§1)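 Cells grown in 96-well plates (RPMI 1640; MRC-5 in MEM, 10% FBS, antibiotics) with compound […]; fixed in 10% TCA 30 min at 4 °C, stained 0.4% SRB in 1% acetic acid 1 h, dye dissolved in 10 mM Tris pH 10.0, A515 read; viability as % of solvent control, IC50 by nonlinear regression; mean of three independent experiments.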

Assay [2] concerns HCT-116. In words: Induction of reactive oxygen species in human HCT116 cells at 1 mM after 48 hrs by DCFH-DA staining-based flow cytometric analysis (reference value: 5.1%). In kind it is functional. In a few lines: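 HCT116 cells seeded overnight, then exposed to test compounds, alone or with NAC, for 48 h in complete medium. Loaded with 20 μM DCFH-DA for 30 min; intracellular ROS in 20 000 cells per group read by flow cytometry as histograms.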
On the technique in general: Flow cytometry measures light scatter and fluorescence of single cells or particles in a stream.

The test system of assay [3] is HCT-116. In words: Induction of apoptosis in human HCT116 cells assessed as dead cells at 1 mM after 48 hrs by annexin V-FITC/propidium iodide staining-based flow cytometric analysis (reference value: 4.2%). In kind it is functional.
In assay [4] the test system is HCT-116. In words: Induction of apoptosis in human HCT116 cells assessed as late apoptotic cells at 1 mM after 48 hrs by annexin V-FITC/propidium iodide staining-based flow cytometric analysis (reference value: 7.2%). Type of assay: functional.
Assay [5] concerns HCT-116. In words: Induction of apoptosis in human HCT116 cells assessed as viable cells at 1 mM after 48 hrs by annexin V-FITC/propidium iodide staining-based flow cytometric analysis (reference value: 87.4%). The following applies: HCT-116, 48 h, read-out: Activity. In kind it is functional.
In assay [6] the test system is HCT-116. In words: Induction of apoptosis in human HCT116 cells assessed as early apoptotic cells at 1 mM after 48 hrs by annexin V-FITC/propidium iodide staining-based flow cytometric analysis (reference value: 1.1%). Type of assay: functional.
The nature of assay [7]: Antiproliferative activity against human HCT116 cells assessed as cell viability after 24 hrs by SRB assay. Type of assay: functional, cell-based. The following applies: HCT-116, 24 h. A digest of the protocol:
(§2)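 HCT116 cells in 96-well plates exposed 24, 48 or 72 h; TCA fixation, 0.4% SRB staining, dye solubilised in 10 mM Tris pH 10.0, absorbance at 515 nm; viability relative to solvent-treated control.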
A general note: In SRB staining, fixed cells bind dye roughly in proportion to their protein.

The nature of assay [8]: Antiproliferative activity against human HCT116 cells assessed as cell viability after 48 hrs by SRB assay. Type of assay: functional, cell-based. The following applies: HCT-116, 48 h. A digest of the protocol: as §2
A short description of assay [9]: Antiproliferative activity against human HCT116 cells assessed as cell viability after 72 hrs by SRB assay. Type of assay: functional, cell-based. The settings on record: HCT-116, 72 h. A digest of the protocol:
as §2

Assay [10] is described as follows: Antiproliferative activity against p53-null human HCT116 cells assessed as cell viability after 72 hrs by SRB assay. In kind it is functional, cell-based. The following applies: HCT-116, 72 h. A digest of the protocol:
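p53 wild-type and p53-null HCT116 cells in 96-well plates treated 72 h; SRB assay (TCA fix, SRB stain, Tris pH 10.0 solubilisation, A515); viability vs solvent control, IC50 by nonlinear regression.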

For assay [11], the system named is A549. The experiment in a line: Antiproliferative activity against human A549 cells after 24 to 72 hrs by SRB assay. In kind it is functional, cell-based. A digest of the protocol:
as §1

Assay [12] concerns CAKI-1. In words: Antiproliferative activity against human CAKI-1 cells after 24 to 72 hrs by SRB assay. Type of assay: functional, cell-based. In a few lines: as §1
Assay [13] deals with K562. The experiment in a line: Antiproliferative activity against human K562 cells after 24 to 72 hrs by SRB assay. Type of assay: functional, cell-based. In a few lines: as §1
Assay [14] concerns MRC5. The experiment in a line: Cytotoxicity against human MRC5 cells after 24 to 72 hrs by SRB assay. Type of assay: cell-based. In a few lines:
as §1

Assay [15] in a line: Antitumor activity against human HCT116 cells xenografted in nude mouse assessed as tumor growth inhibition at 10 mg/kg, ip administered once per week measured on day 41. The following applies: HCT-116, ip, 984 h, read-out: TGI. In kind it is functional. In a few lines:
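Nude mice given 2 × 10^6 HCT116 cells subcutaneously in flank; at ~120 mm3 randomised, six per group; ip dosing in 200 μL, test agent 5 or 10 mg/kg three times weekly, irinotecan 10 mg/kg once weekly; tumour volume measured twice weekly to day 41; body weight tracked for toxicity.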
A general note: A xenograft is tissue or cells of one species grown in another, often human tumour cells in immunodeficient mice.

Assay [16] relates to SW480. The experiment in a line: Antiproliferative activity against human SW480 cells after 24 to 72 hrs by SRB assay. Type of assay: functional, cell-based. A digest of the protocol:
as §1

Assay [17] is described as follows: Antiproliferative activity against human HCT15 cells after 24 to 72 hrs by SRB assay. Type of assay: functional, cell-based. The following applies: HCT-15. In a few lines: as §1
The subject of assay [18] is RKO. The experiment in a line: Antiproliferative activity against human RKO cells after 24 to 72 hrs by SRB assay. In kind it is functional, cell-based. A digest of the protocol:
as §1

As for `CC(=O)/C=C/C=C/c1ccc2c(c1)O[C@@H](CO)[C@H](c1ccc(O)c(O)c1)O2`, the half-maximal inhibitory concentration (IC50) in [1] is above 100 µM.
Take `O=C/C=C/c1ccc2c(c1)O[C@@H](CO)[C@H](c1ccc3c(c1)O[C@@H](CO)[C@H](c1ccc(O)c(O)c1)O3)O2`: the half-inhibitory concentration (IC50) in [1] turned out to be 10.9 µM.
On to `COc1ccc([C@@H]2Oc3ccc(C=O)cc3O[C@H]2CO)cc1OC`, for which the IC50 in assay [1] was above 100 µM.
On the same count and under the same terms, as for `COc1ccc([C@@H]2Oc3ccc(/C=C/C=O)cc3O[C@H]2COC(C)=O)cc1OC`, the figure is 5.6 µM; as for `O=C/C=C/c1ccc2c(c1)[C@@H](CO)[C@H](c1ccc(O)c(O)c1)O2`, 10.4 µM; as for `COc1ccc([C@@H]2Oc3ccc(/C=C/C=O)cc3O[C@H]2CO)cc1OC`, 4 µM.
Regarding `CC(=O)N[C@@H](CS)C(=O)O` [ACETYLCYSTEINE], the Activity in [2] came to 6%; in assay [3] it was 4.9%; in assay [4], 8.5%; in assay [6], 1.1%. The viability at 1000 µM in assay [5] was determined as 85.6%.
For `COc1cc([C@@H]2c3cc4c(cc3[C@@H](O[C@@H]3O[C@@H]5CO[C@@H](C)O[C@H]5[C@H](O)[C@H]3O)[C@H]3COC(=O)[C@H]23)OCO4)cc(OC)c1O` [ETOPOSIDE], the IC50 was above 20 µM in assay [7]; 2.3 µM in assay [8]; 0.3 µM in [9]; 3.1 µM in assay [10]; 0.8 µM in [11]; 1.1 µM in assay [12]. For the same compound, the concentration for half-maximal inhibition (IC50) is 6.7 µM in assay [13], 3.3 µM in [1] and above 20 µM in [14].
Turning to `CCc1c2c(nc3ccc(OC(=O)N4CCC(N5CCCCC5)CC4)cc13)-c1cc3c(c(=O)n1C2)COC(=O)[C@]3(O)CC` [IRINOTECAN], in [15], the inhibition in vivo at 10 mg/kg stood at 68.6%. For the same compound, the IC50 in assay [1] was 2 µM; in assay [16], 12.3 µM; in assay [17], 8.5 µM; in [18], 6.2 µM.
